In brackets after ≈: the same amount, converted by molar mass.
Experiments:
[1] = test system: Enterococcus faecalis; assay: Compound was tested for the inhibition of cell wall biosynthesis and growth against Enterococcus faecalis (ATCC51575) (Vancomycin-resistant); type: functional
Method in brief: (§1)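 Broth microdilution MIC in brain heart infusion medium with 0.1% casamino acids. Log-phase cells were diluted to about 5×10^5 CFU/mL and exposed to compound serially diluted in DMSO (5% final DMSO). OD600 was read in microtiter plates. MIC (µg/mL) was called where [OD600 control − OD600 test]/[OD600 control − OD600 media] × 100 > 90%.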

[2] = test system: Enterococcus faecalis; assay: Compound was tested for the inhibition of cell wall biosynthesis and growth against Enterococcus faecalis (CL5244) (Vancomycin-resistant); type: functional; method in brief: as §1
[3] = test system: Enterococcus faecalis; assay: Compound was tested for the inhibition of cell wall biosynthesis and growth against Enterococcus faecalis (ATCC 29212) (sensitive strain); type: functional; method in brief: as §1
[4] = test system: Enterococcus faecalis; assay: Compound was tested for the inhibition of cell wall biosynthesis and growth against Enterococcus faecalis (CL4877) (Vancomycin-resistant); type: functional; method in brief: as §1
[5] = test system: Enterococcus faecium; assay: Compound was tested for the inhibition of cell wall biosynthesis and growth against Enterococcus faecium (ATCC49624) (sensitive strain); type: functional; method in brief: as §1
[6] = test system: Enterococcus faecium; assay: Compound was tested for the inhibition of cell wall biosynthesis and growth against Enterococcus faecium (ATCC51559) (Vancomycin-resistant); type: functional; method in brief: as §1
[7] = The compound was tested for inhibitory activity against PGP30 bacterial cell wall biosynthesis; type: functional, Bacteria
[8] = test system: Escherichia coli; assay: Compound was tested for the inhibition of cell wall biosynthesis and growth against Escherichia coli (BAS849) (super-sensitive permeability mutant of E. coli) (sensitive strain); type: functional
Method in brief: (§2)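 MIC by broth dilution in brain heart infusion medium with 0.1% casamino acids. Log-phase cells diluted to about 5×10^5 CFU/mL and exposed to compound serially diluted in DMSO (5% final DMSO). OD600 read on a plate reader; MIC taken as the concentration giving >90% growth inhibition relative to untreated control, corrected for medium blank.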

[9] = test system: Enterococcus faecium; assay: Compound was tested for the inhibition of cell wall biosynthesis and growth against Enterococcus faecium (CL4931) (Vancomycin-resistant); type: functional; method in brief: as §1
[10] = test system: Staphylococcus aureus; assay: Compound was tested for the inhibition of cell wall biosynthesis and growth against Staphylococcus aureus (ATCC 29213) (sensitive strain); type: functional; method in brief: as §1
[11] = test system: Staphylococcus aureus; assay: Compound was tested for the inhibition of cell wall biosynthesis and growth against Staphylococcus aureus (ATCC 43300) (Methicillin-resistant); type: functional; method in brief: as §1
[12] = test system: Staphylococcus epidermidis; assay: Compound was tested for the inhibition of cell wall biosynthesis and growth against Staphylococcus epidermidis (ATCC 12228) (sensitive strain); type: functional; method in brief: as §2
[13] = test system: Enterococcus faecium; assay: Compound was tested for the inhibition of cell wall biosynthesis and growth against Enterococcus faecium (ATCC49624) (sensitive strain)

## CCCCCCCCCCCCO[C@H](COP(=O)(O)OC1OC(C(N)=O)C(O)C(NC(=O)Nc2ccc(OC(F)(F)F)cc2)C1OC1OC(CO)C(O)C(O)C1NC(=O)c1cccc(C(F)(F)F)c1)C(=O)O (stereo partly specified)
[1]
  MIC: 25 µg/mL (≈ 23.5 µM)
[2]
  MIC: 6.25 µg/mL (≈ 5.87 µM)
[3]
  MIC: 6.25 µg/mL (≈ 5.87 µM)
[4]
  MIC: 6.25 µg/mL (≈ 5.87 µM)
[5]
  MIC: 6.25 µg/mL (≈ 5.87 µM)
[6]
  MIC: 12.5 µg/mL (≈ 11.7 µM)
[7]
  IC50: 9.2 µg/mL (≈ 8.64 µM)
[8]
  MIC: > 25 µg/mL
[9]
  MIC: 6.25 µg/mL (≈ 5.87 µM)
[10]
  MIC: 6.25 µg/mL (≈ 5.87 µM)
[11]
  MIC: 6.25 µg/mL (≈ 5.87 µM)
[12]
  MIC: 6.25 µg/mL (≈ 5.87 µM)

## CN[C@H](CC(C)C)C(=O)N[C@H]1C(=O)N[C@@H](CC(N)=O)C(=O)N[C@H]2C(=O)N[C@H]3C(=O)N[C@H](C(=O)N[C@H](C(=O)O)c4cc(O)cc(O)c4-c4cc3ccc4O)[C@H](O)c3ccc(c(Cl)c3)Oc3cc2cc(c3O[C@@H]2O[C@H](CO)[C@@H](O)[C@H](O)[C@H]2O[C@H]2C[C@](C)(N)[C@H](O)[C@H](C)O2)Oc2ccc(cc2Cl)[C@H]1O [VANCOMYCIN]
[1]
  MIC: > 125 µg/mL
[2]
  MIC: 15.6 µg/mL (≈ 10.8 µM)
[3]
  MIC: 6.25 µg/mL (≈ 4.31 µM)
[4]
  MIC: > 125 µg/mL
[5]
  MIC: 0.78 µg/mL (≈ 0.538 µM)
[6]
  MIC: > 125 µg/mL
[7]
  IC50: 5.2 µg/mL (≈ 3.59 µM)
[8]
  MIC: 0.78 µg/mL (≈ 0.538 µM)
[9]
  MIC: > 125 µg/mL
[10]
  MIC: 3.13 µg/mL (≈ 2.16 µM)
[11]
  MIC: 3.13 µg/mL (≈ 2.16 µM)
[12]
  MIC: 3.13 µg/mL (≈ 2.16 µM)

## CCCCCCCCCCCCCCC(OP(=O)(O)OC1OC(C(N)=O)C(OC)C(NC(=O)Nc2ccc(Cl)c(C(F)(F)F)c2)C1OC1OC(CO)C(O)C(O)C1NC(=O)c1cccc(C(F)(F)F)c1)C(=O)O (stereo unspecified)
[1]
  MIC: 6.25 µg/mL (≈ 5.71 µM)
[2]
  MIC: 6.25 µg/mL (≈ 5.71 µM)
[3]
  MIC: 3.12 µg/mL (≈ 2.85 µM)
[4]
  MIC: 3.12 µg/mL (≈ 2.85 µM)
[5]
  MIC: 3.12 µg/mL (≈ 2.85 µM)
[6]
  MIC: 3.12 µg/mL (≈ 2.85 µM)
[7]
  IC50: 9.2 µg/mL (≈ 8.4 µM)
[8]
  MIC: > 25 µg/mL
[9]
  MIC: 6.25 µg/mL (≈ 5.71 µM)
[10]
  MIC: 6.25 µg/mL (≈ 5.71 µM)
[11]
  MIC: 3.12 µg/mL (≈ 2.85 µM)
[12]
  MIC: 6.25 µg/mL (≈ 5.71 µM)

## CCCCCCCCCCCCO[C@H](COP(=O)(O)OC1OC(C(N)=O)C(O)C(NC(=O)Nc2ccc(Cl)c(C(F)(F)F)c2)C1OC1OC(CO)C(O)C(O)C1NC(=O)c1cccc(C(F)(F)F)c1)C(=O)O (stereo partly specified)
[1]
  MIC: 12.5 µg/mL (≈ 11.5 µM)
[2]
  MIC: 3.13 µg/mL (≈ 2.89 µM)
[3]
  MIC: 3.12 µg/mL (≈ 2.88 µM)
[4]
  MIC: 3.13 µg/mL (≈ 2.89 µM)
[5]
  MIC: 6.25 µg/mL (≈ 5.77 µM)
[6]
  MIC: 6.25 µg/mL (≈ 5.77 µM)
[7]
  IC50: 10.6 µg/mL (≈ 9.78 µM)
[8]
  MIC: 12.5 µg/mL (≈ 11.5 µM)
[9]
  MIC: 6.25 µg/mL (≈ 5.77 µM)
[10]
  MIC: 12.5 µg/mL (≈ 11.5 µM)
[11]
  MIC: 12.5 µg/mL (≈ 11.5 µM)
[12]
  MIC: 12.5 µg/mL (≈ 11.5 µM)

## CCCCCCCCCCCCO[C@H](COP(=O)(O)OC1OC(C(N)=O)C(OC)C(NC(=O)Nc2ccc(Cl)c(C(F)(F)F)c2)C1OC1OC(CO)C(O)C(O)C1NC(=O)c1ccccc1)C(=O)O (stereo partly specified)
[1]
  MIC: 25 µg/mL (≈ 24.3 µM)
[2]
  MIC: 12.5 µg/mL (≈ 12.1 µM)
[3]
  MIC: 12.5 µg/mL (≈ 12.1 µM)
[4]
  MIC: 6.25 µg/mL (≈ 6.07 µM)
[6]
  MIC: 12.5 µg/mL (≈ 12.1 µM)
[7]
  IC50: 6.8 µg/mL (≈ 6.61 µM)
[8]
  MIC: 25 µg/mL (≈ 24.3 µM)
[9]
  MIC: 25 µg/mL (≈ 24.3 µM)
[10]
  MIC: 12.5 µg/mL (≈ 12.1 µM)
[11]
  MIC: 25 µg/mL (≈ 24.3 µM)
[12]
  MIC: 12.5 µg/mL (≈ 12.1 µM)
[13]
  MIC: 12.5 µg/mL (≈ 12.1 µM)

## CCCCCCCCCCCCOP(=O)(O)OC1OC(C(N)=O)C(OC)C(NC(=O)Nc2ccc(Cl)c(C(F)(F)F)c2)C1OC1OC(CO)C(O)C(O)C1NC(=O)c1cccc(C(F)(F)F)c1 (stereo unspecified)
[1]
  MIC: 6.25 µg/mL (≈ 6.19 µM)
[2]
  MIC: 6.25 µg/mL (≈ 6.19 µM)
[3]
  MIC: 6.25 µg/mL (≈ 6.19 µM)
[4]
  MIC: 3.12 µg/mL (≈ 3.09 µM)
[5]
  MIC: 6.25 µg/mL (≈ 6.19 µM)
[6]
  MIC: 6.25 µg/mL (≈ 6.19 µM)
[7]
  IC50: 8.2 µg/mL (≈ 8.12 µM)
[8]
  MIC: 12.5 µg/mL (≈ 12.4 µM)
[9]
  MIC: 6.25 µg/mL (≈ 6.19 µM)
[10]
  MIC: 6.25 µg/mL (≈ 6.19 µM)
[11]
  MIC: 6.25 µg/mL (≈ 6.19 µM)
[12]
  MIC: 6.25 µg/mL (≈ 6.19 µM)

## C=C(C/C=C(\C)CCC=C(C)C)CCC(C)(C)/C=C/CC/C(C)=C\CO[C@H](COP(=O)(O)O[C@H]1O[C@@H](C(N)=O)[C@@](C)(O)[C@H](OC(N)=O)[C@@H]1O[C@@H]1O[C@@H](CO[C@@H]2O[C@@H](CO)[C@@H](O)[C@H](O)[C@@H]2O)[C@@H](O[C@@H]2O[C@@H](C)[C@@H](O[C@@H]3O[C@@H](C(=O)NC4=C(O)CCC4=O)[C@H](O)[C@H](O)[C@@H]3O)[C@H](O)[C@@H]2NC(C)=O)[C@@H](O)[C@@H]1NC(C)=O)C(=O)O [MOENOMYCIN]
[1]
  MIC: 0.062 µg/mL (≈ 0.0392 µM)
[2]
  MIC: 0.062 µg/mL (≈ 0.0392 µM)
[3]
  MIC: 0.078 µg/mL (≈ 0.0493 µM)
[4]
  MIC: 0.062 µg/mL (≈ 0.0392 µM)
[5]
  MIC: > 200 µg/mL
[6]
  MIC: 1.56 µg/mL (≈ 0.986 µM)
[7]
  IC50: 0.025 µg/mL (≈ 0.0158 µM)
[8]
  MIC: 0.025 µg/mL (≈ 0.0158 µM)
[9]
  MIC: 0.39 µg/mL (≈ 0.246 µM)
[10]
  MIC: 0.05 µg/mL (≈ 0.0316 µM)
[11]
  MIC: 0.062 µg/mL (≈ 0.0392 µM)
[12]
  MIC: 0.025 µg/mL (≈ 0.0158 µM)

## CCCCCCCCCCCCOP(=O)(O)OC1OC(C(N)=O)C(O)C(NC(=O)Nc2ccc(Cl)c(C(F)(F)F)c2)C1OC1OC(CO)C(O)C(O)C1NC(=O)c1cccc(C(F)(F)F)c1 (stereo unspecified)
[1]
  MIC: 12.5 µg/mL (≈ 12.6 µM)
[2]
  MIC: 3.13 µg/mL (≈ 3.14 µM)
[3]
  MIC: 3.12 µg/mL (≈ 3.13 µM)
[4]
  MIC: 3.13 µg/mL (≈ 3.14 µM)
[5]
  MIC: 12.5 µg/mL (≈ 12.6 µM)
[6]
  MIC: 12.5 µg/mL (≈ 12.6 µM)
[7]
  IC50: 15.4 µg/mL (≈ 15.5 µM)
[8]
  MIC: 12.5 µg/mL (≈ 12.6 µM)
[9]
  MIC: 3.13 µg/mL (≈ 3.14 µM)
[10]
  MIC: 6.25 µg/mL (≈ 6.28 µM)
[11]
  MIC: 6.25 µg/mL (≈ 6.28 µM)
[12]
  MIC: 12.5 µg/mL (≈ 12.6 µM)
